# According to ChEMBL document CHEMBL1125796, “Antitumor properties of 2(1H)-pyrimidinone riboside (zebularine) and its fluorinated analogues” (1991):
# “And” between values parts separate entries of the source, which are not always exact repeats. Identical values can stand only once.
# Key:
# Type in all cases: functional
# [1] = tested on: Mus musculus; experiment: Antitumor activity against L1210 ttumor in mice, at a dose of 200 mg/kg per ip administration.; conditions: route intraperitoneal
# In short: (§1)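 Tumors implanted ip on day 0: B16 melanoma (0.5 mL of 1:10 brei) in BDF1 mice, and L1210 or P388 leukemia (10^6 cells) in CDF1 mice. Compound was given ip in physiologic saline daily on days 1–9. Read-out was % increase in life span versus vehicle-treated tumored controls, with body-weight change difference also recorded. Six mice per dose, three in some P388 groups.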
# [2] = tested on: Mus musculus; experiment: Antitumor activity against L1210 tumor in mice, at a dose of 400 mg/kg per ip administration.; conditions: route intraperitoneal; in short: as §1
# [3] = tested on: Mus musculus; experiment: Percent increase in life span of drug-treated mice relative to tumored, vehicle treated controls at a dose of 200 mg/kg ip.; conditions: Mus musculus, ip
# In short: (§2)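 Tumors implanted day 0: B16 melanoma as 0.5 mL of 1:10 brei into BDF1 mice; L1210 or P388 leukemia as 10^6 cells into CDF1 mice, ip or sc. Drug was given in physiologic saline by ip or oral route, QD 1-9. %ILS was calculated against saline-treated tumored controls, with body-weight change difference as the toxicity read-out. Six mice per dose in most experiments.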
# [4] = tested on: Mus musculus; experiment: Percent increase in life span of drug-treated mice relative to tumored, vehicle treated controls at a dose of 400 mg/kg ip.; conditions: Mus musculus, ip; in short: as §2
# [5] = tested on: Mus musculus; experiment: Antitumor activity against L1210 tumor in mice, at a dose of 800 mg/kg per ip administration.; conditions: route intraperitoneal; in short: as §1
# [6] = tested on: Mus musculus; experiment: Percent increase in life span of drug-treated mice relative to tumored, vehicle treated controls at a dose of 800 mg/kg ip.; conditions: Mus musculus, ip; in short: as §2
# [7] = tested on: Mus musculus; experiment: Antitumor activity against P388 tumor in mice, at a dose of 2.5 mg/kg per ip administration.; conditions: route intraperitoneal; in short: as §1
# [8] = tested on: Mus musculus; experiment: Antitumor activity against L1210 tumor in mice, at a dose of 1.67 mg/kg per ip administration.; conditions: route intraperitoneal; in short: as §1
# [9] = tested on: Mus musculus; experiment: Percent increase in life span of drug-treated mice relative to tumored, vehicle treated controls at a dose of 1.25 mg/kg ip.; in short: as §2
# [10] = tested on: Mus musculus; experiment: Percent increase in life span of drug-treated mice relative to tumored, vehicle treated controls at a dose of 1.67 mg/kg ip.; in short: as §2
# [11] = tested on: Mus musculus; experiment: Antitumor activity against L1210 tumor in mice, at a dose of 2.5 mg/kg per ip administration.; conditions: route intraperitoneal; in short: as §1
# [12] = tested on: Mus musculus; experiment: Antitumor activity against P388 tumor in mice, at a dose of 3.75 mg/kg per ip administration.; conditions: route intraperitoneal; in short: as §1
# [13] = tested on: Mus musculus; experiment: Antitumor activity against L1210 tumor in mice, at a dose of 0.68 mg/kg per ip administration.; conditions: route intraperitoneal; in short: as §1
# [14] = tested on: Mus musculus; experiment: Percent increase in life span of drug-treated mice relative to tumored, vehicle treated controls at a dose of 0.68 mg/kg ip.; in short: as §2
# [15] = tested on: Mus musculus; experiment: Antitumor activity against L1210 tumor in mice, at a dose of 1.11 mg/kg per ip administration.; conditions: route intraperitoneal; in short: as §1
# [16] = tested on: Mus musculus; experiment: Percent increase in life span of drug-treated mice relative to tumored, vehicle treated controls at a dose of 3.75 mg/kg ip.; in short: as §2
# [17] = tested on: Mus musculus; experiment: Antitumor activity against L1210 tumor in mice, at a dose of 1.25 mg/kg per ip administration.; conditions: route intraperitoneal; in short: as §1
# [18] = tested on: Mus musculus; experiment: Percent increase in life span of drug-treated mice relative to tumored, vehicle treated controls at a dose of 2.5 mg/kg ip.; in short: as §2
# [19] = tested on: Mus musculus; experiment: Antitumor activity against P388 tumor in mice, at a dose of 1.67 mg/kg per ip administration.; conditions: route intraperitoneal; in short: as §1
# [20] = tested on: Mus musculus; experiment: Antitumor activity against P388 tumor in mice, at a dose of 1.11 mg/kg per ip administration.; conditions: route intraperitoneal; in short: as §1
# [21] = tested on: Mus musculus; experiment: Percent increase in life span of drug-treated mice relative to tumored, vehicle treated controls at a dose of 1.11 mg/kg ip.; in short: as §2
compound,measurement,setting,value
O=c1ncccn1[C@@H]1O[C@H](CO)[C@@H](O)[C@@H]1F,Weight change difference,[1],1 g
same,Weight change difference,[2],0 g
same,ILS at 200 mg/kg,[3],31%
same,ILS at 400 mg/kg,[4],37%
same,Weight change difference,[5],1 g
same,ILS at 800 mg/kg,[6],43%
O=c1ncc(F)cn1C1O[C@H](CO)[C@@H](O)[C@H]1O (stereo partly specified),Weight change difference,[7],-2 g
same,Weight change difference,[8],-1 g
same,ILS at 1.25 mg/kg,[9],75%
same,ILS,[10],118% and 45% and 50%
same,Weight change difference,[11],-1 g and -2 g
same,Weight change difference,[12],-2 g
same,Weight change difference,[13],0 g
same,ILS at 0.68 mg/kg,[14],62%
same,Weight change difference,[15],0 g
same,ILS at 3.75 mg/kg,[16],60%
same,Weight change difference,[17],0 g
same,ILS,[18],137% [middle of 4 runs]
same,Weight change difference,[19],-2 g
same,Weight change difference,[20],-1 g
same,ILS,[21],75% and 50%
